Measurements: BindingDB's records for doi:10.1021/jm9003297 (University of Bonn, 2009)

Legend:
[1] = target: P2Y purinoceptor 12 (Homo sapiens, UniProt Q9H244); assay: Displacement of [3H]PSB0413 from human platelet P2Y12 receptor
Method in brief: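 Membranes from outdated human blood-bank platelets (4-5 days post-donation), washed, centrifuged, homogenized, stored at -80 °C. 100 µg protein incubated with 5 nM [³H]PSB-0413 in 50 mM Tris-HCl pH 7.4 for 1 h at rt, then filtered over GF/B. Nonspecific binding with 1 mM ADP. Screen at 10 µM. Ki from curves of 6-7 concentrations over 3 log units. At least three experiments in triplicate.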

[2] = Displacement of [3H]DPCPX from human adenosine A1 receptor expressed in CHO cells assessed as ratio of IC50 in presence of GTP to absence of GTP by GTP shift assay

P2Y purinoceptor 12, sequence (Q9H244 whole entry): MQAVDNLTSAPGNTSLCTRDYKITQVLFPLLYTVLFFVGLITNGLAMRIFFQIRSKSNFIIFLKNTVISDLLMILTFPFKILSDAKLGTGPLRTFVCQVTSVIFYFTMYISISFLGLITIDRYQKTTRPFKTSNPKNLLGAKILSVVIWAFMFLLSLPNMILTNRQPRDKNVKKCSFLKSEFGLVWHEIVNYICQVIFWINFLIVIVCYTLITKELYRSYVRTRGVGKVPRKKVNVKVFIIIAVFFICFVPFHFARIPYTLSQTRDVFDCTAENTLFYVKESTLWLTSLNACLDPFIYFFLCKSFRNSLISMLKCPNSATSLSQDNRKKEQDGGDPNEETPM

Row | Structure (SMILES) | Ki [1] [µM] | IC50 [2] [µM]
1 | CN(C)[C@@H]1C(=O)C(C(N)=O)C(=O)[C@@]2(O)C(=O)C3C(=O)c4c(O)ccc(Cl)c4[C@@](C)(O)[C@H]3C[C@@H]12 (stereo partly drawn) | > 10 | –
2 | CN(C)[C@@H]1C(=O)C(C(N)=O)C(=O)[C@@]2(O)C(=O)C3C(=O)c4c(O)cccc4[C@@](C)(O)[C@H]3C[C@@H]12 (stereo partly drawn) [Achromycin] | > 10 | –
3 | Nc1c(S(=O)(=O)O)cc(Nc2ccc(Nc3ncccn3)c(S(=O)(=O)O)c2)c2c1C(=O)c1ccccc1C2=O [Disodium 1-amino-4-[4-([1,3]diazine-2-ylamino)-3-sulfophenylamino]-9,10-dioxo-9,10-dihydroanthracene-2-sulfonate] | – | 0.76
